Data: ChEMBL document CHEMBL4130370, “Discovery of 5,6-diaryl-1,2,4-triazines hybrids as potential apoptosis inducers” (Eur J Med Chem, 2017)
Activity calls are given as the source filed them. The calls are words filed in the database; no cut-off is given here.

What was measured:
[1] = tested on: MGC-803; experiment: Antiproliferative activity against human MGC803 cells after 48 hrs by MTT assay; type: functional, cell-based; conditions: MGC-803, 48 h
In short: (§1)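 Cells exposed to compounds for 48 h, then read by MTT. IC50 is the concentration giving 50% inhibition of tumour cell proliferation, taken from dose-response curves. Values are means±SD of three independent experiments. 5-FU was the reference drug.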

[2] = tested on: ECa-109 cell line; experiment: Antiproliferative activity against human EC109 cells after 48 hrs by MTT assay; type: functional, cell-based; conditions: ECa-109, 48 h; in short: as §1
[3] = tested on: PC-3; experiment: Antiproliferative activity against human PC3 cells after 48 hrs by MTT assay; type: functional, cell-based; conditions: PC-3, 48 h; in short: as §1
[4] = tested on: SK-N-SH; experiment: Antiproliferative activity against human SK-N-SH cells after 48 hrs by MTT assay; type: functional, cell-based
[5] = tested on: MGC-803; experiment: Induction of apoptosis in human MGC803 cells assessed as nuclear condensation at 6 to 10 uM after 48 hrs by Hoechst 33258-staining based fluorescent microscopy; type: functional, cell-based
In short: (§2)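 MGC-803 cells incubated at the indicated concentrations for 48 h. Nuclei then stained (legend says DAPI; methods say Hoechst 33258) and viewed by fluorescence microscopy at ×400.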

[6] = tested on: MGC-803; experiment: Induction of apoptosis in human MGC803 cells assessed as nuclear fragmentation at 6 to 10 uM after 48 hrs by Hoechst 33258-staining based fluorescent microscopy; type: functional, cell-based; in short: as §2
[7] = tested on: MGC-803; experiment: Induction of apoptosis in human MGC803 cells assessed as chromatin condensation at 6 to 10 uM after 48 hrs by Hoechst 33258-staining based fluorescent microscopy; type: functional, cell-based; in short: as §2
[8] = tested on: GES1; experiment: Cytotoxicity against human GES-1 cells after 48 hrs by MTT assay; type: cell-based; conditions: GES1, 48 h
[9] = tested on: MGC-803; experiment: Inhibition of colony formation in human MGC803 cells up to 8 uM after 7 days; type: functional, cell-based
In short: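 MGC-803 cells treated at various concentrations for about a week. Colonies then imaged and compared with untreated control.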

[10] = tested on: MGC-803; experiment: Cell cycle arrest in human MGC803 cells assessed as accumulation at G1 phase at 6 uM after 48 hrs by propidium iodide-staining based flow cytometry (50.18%); type: functional
In short: (§3)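 MGC-803 cells treated at 0, 6 or 8 µM for 48 h. Cells then fixed, stained with propidium iodide and analysed by flow cytometry for cell-cycle phase distribution.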

[11] = tested on: MGC-803; experiment: Cell cycle arrest in human MGC803 cells assessed as accumulation at S phase at 6 uM after 48 hrs by propidium iodide-staining based flow cytometry (25.56%); type: functional; in short: as §3
[12] = tested on: MGC-803; experiment: Cell cycle arrest in human MGC803 cells assessed as accumulation at G2/M phase at 6 uM after 48 hrs by propidium iodide-staining based flow cytometry (19.75%); type: functional; in short: as §3
[13] = tested on: MGC-803; experiment: Cell cycle arrest in human MGC803 cells assessed as accumulation at G1 phase at 8 uM after 48 hrs by propidium iodide-staining based flow cytometry (50.18%); type: functional; in short: as §3
[14] = tested on: MGC-803; experiment: Cell cycle arrest in human MGC803 cells assessed as accumulation at S phase at 8 uM after 48 hrs by propidium iodide-staining based flow cytometry (25.56%); type: functional; in short: as §3
[15] = tested on: MGC-803; experiment: Cell cycle arrest in human MGC803 cells assessed as accumulation at G2/M phase at 8 uM after 48 hrs by propidium iodide-staining based flow cytometry (19.75%); type: functional; in short: as §3
[16] = tested on: MGC-803; experiment: Cell cycle arrest in human MGC803 cells assessed as accumulation at G2/M phase after 48 hrs by propidium iodide-staining based flow cytometry; type: functional; in short: as §3
[17] = tested on: MGC-803; experiment: Induction of morphological changes in human MGC803 cells assessed as rounding up of cells at 6 to 10 uM after 48 hrs by inverted microscopic analysis; type: functional, cell-based
In short: (§4)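 MGC-803 cells incubated at 0, 6, 8 or 10 µM for 48 h. Morphology then recorded under an inverted microscope at ×400.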

[18] = tested on: MGC-803; experiment: Induction of morphological changes in human MGC803 cells assessed as formation of cell debris at 6 to 10 uM after 48 hrs by inverted microscopic analysis; type: functional, cell-based; in short: as §4
[19] = tested on: MGC-803; experiment: Induction of apoptosis in human MGC803 cells assessed as viable cells at 6 uM after 48 hrs Annexin V-FITC/propidium iodide based flow cytometry (96.5%); type: functional; conditions: MGC-803, 48 h, read-out: Activity
In short: (§5)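 MGC-803 cells treated at 0, 6, 8 or 10 µM for 48 h. Cells then double-stained with Annexin V-FITC and propidium iodide and analysed by biparametric flow cytometry.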

[20] = tested on: MGC-803; experiment: Induction of apoptosis in human MGC803 cells assessed as early apoptotic cells at 6 uM after 48 hrs Annexin V-FITC/propidium iodide based flow cytometry (2.3%); type: functional; in short: as §5
[21] = tested on: MGC-803; experiment: Induction of apoptosis in human MGC803 cells assessed as late apoptotic cells at 6 uM after 48 hrs Annexin V-FITC/propidium iodide based flow cytometry (1%); type: functional; in short: as §5
[22] = tested on: MGC-803; experiment: Induction of apoptosis in human MGC803 cells assessed as necrotic cells at 6 uM after 48 hrs Annexin V-FITC/propidium iodide based flow cytometry (0.1%); type: functional; in short: as §5
[23] = tested on: MGC-803; experiment: Induction of apoptosis in human MGC803 cells assessed as viable cells at 8 uM after 48 hrs Annexin V-FITC/propidium iodide based flow cytometry (96.5%); type: functional; conditions: MGC-803, 48 h, read-out: Activity; in short: as §5
[24] = tested on: MGC-803; experiment: Induction of apoptosis in human MGC803 cells assessed as early apoptotic cells at 8 uM after 48 hrs Annexin V-FITC/propidium iodide based flow cytometry (2.3%); type: functional; in short: as §5
[25] = tested on: MGC-803; experiment: Induction of apoptosis in human MGC803 cells assessed as late apoptotic cells at 8 uM after 48 hrs Annexin V-FITC/propidium iodide based flow cytometry (1%); type: functional; in short: as §5
[26] = tested on: MGC-803; experiment: Induction of apoptosis in human MGC803 cells assessed as necrotic cells at 8 uM after 48 hrs Annexin V-FITC/propidium iodide based flow cytometry (0.1%); type: functional; in short: as §5
[27] = tested on: MGC-803; experiment: Induction of apoptosis in human MGC803 cells assessed as viable cells at 10 uM after 48 hrs Annexin V-FITC/propidium iodide based flow cytometry (96.5%); type: functional; conditions: MGC-803, 48 h, read-out: Activity; in short: as §5
[28] = tested on: MGC-803; experiment: Induction of apoptosis in human MGC803 cells assessed as early apoptotic cells at 10 uM after 48 hrs Annexin V-FITC/propidium iodide based flow cytometry (2.3%); type: functional; in short: as §5
[29] = tested on: MGC-803; experiment: Induction of apoptosis in human MGC803 cells assessed as late apoptotic cells at 10 uM after 48 hrs Annexin V-FITC/propidium iodide based flow cytometry (1%); type: functional; in short: as §5
[30] = tested on: MGC-803; experiment: Induction of apoptosis in human MGC803 cells assessed as necrotic cells at 10 uM after 48 hrs Annexin V-FITC/propidium iodide based flow cytometry (0.1%); type: functional; in short: as §5
[31] = tested on: MGC-803; experiment: Induction of mitochondrial membrane potential loss in human MGC803 cells assessed as collapse of the mitochondrial membrane potential at 6 uM after 48 hrs by JC-1 staining based flow cytometry (reference value: 4.1%); type: functional
In short: (§6)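 MGC-803 cells treated with vehicle or 6, 8 or 10 µM for 48 h. Mitochondrial membrane potential measured by JC-1 dye retention on flow cytometry.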

[32] = tested on: MGC-803; experiment: Induction of mitochondrial membrane potential loss in human MGC803 cells assessed as collapse of the mitochondrial membrane potential at 8 uM after 48 hrs by JC-1 staining based flow cytometry (reference value: 4.1%); type: functional; in short: as §6
[33] = tested on: MGC-803; experiment: Induction of mitochondrial membrane potential loss in human MGC803 cells assessed as collapse of the mitochondrial membrane potential at 10 uM after 48 hrs by JC-1 staining based flow cytometry (reference value: 4.1%); type: functional; in short: as §6
[34] = tested on: MGC-803; experiment: Induction of mitochondrial membrane potential loss in human MGC803 cells after 48 hrs by JC-1 staining based flow cytometry; type: functional, cell-based; in short: as §6
[35] = tested on: MGC-803; experiment: Induction of apoptosis in human MGC803 cells assessed as increase in Bax expression after 48 hrs by Western blot analysis; type: functional, cell-based
In short: (§7)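 MGC-803 cells treated at 0, 6, 8 or 10 µM for 48 h, then Western blotted. Band levels analysed statistically against control. Results representative of three independent experiments.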

[36] = tested on: MGC-803; experiment: Induction of apoptosis in human MGC803 cells assessed as increase in cleaved caspase-9 expression after 48 hrs by Western blot analysis; type: functional, cell-based; in short: as §7
[37] = tested on: MGC-803; experiment: Induction of apoptosis in human MGC803 cells assessed as increase in cleaved caspase-3 expression after 48 hrs by Western blot analysis; type: functional, cell-based; in short: as §7
[38] = tested on: MGC-803; experiment: Induction of apoptosis in human MGC803 cells assessed as increase in cleaved PARP expression after 48 hrs by Western blot analysis; type: functional, cell-based; in short: as §7
[39] = tested on: MGC-803; experiment: Induction of apoptosis in human MGC803 cells assessed as increase in DR4 expression after 48 hrs by Western blot analysis; type: functional, cell-based; in short: as §7
[40] = tested on: MGC-803; experiment: Induction of apoptosis in human MGC803 cells assessed as decrease in Bcl-xl expression up to 10 uM after 48 hrs by Western blot analysis; type: functional, cell-based
[41] = tested on: MGC-803; experiment: Induction of apoptosis in human MGC803 cells assessed as decrease in Bcl2 expression up to 10 uM after 48 hrs by Western blot analysis; type: functional, cell-based
[42] = tested on: MGC-803; experiment: Induction of apoptosis in human MGC803 cells after 48 hrs Annexin V-FITC/propidium iodide based flow cytometry; type: functional, cell-based; in short: as §5

O=c1[nH]cc(F)c(=O)[nH]1 [FLUOROURACIL]
IC50 [1]: 9.79 µM
IC50 [2]: 56.2 µM
IC50 [3]: 12.9 µM

c1ccc(Cn2cc(CSc3nnc(-c4ccccc4)c(-c4ccccc4)n3)nn2)cc1
IC50 [1]: 11.3 µM
IC50 [2]: 11.1 µM
IC50 [3]: 15.6 µM

O=c1ccc2ccc(OCCCn3cc(CSc4nnc(-c5ccccc5)c(-c5ccccc5)n4)nn3)cc2o1
IC50 [1]: > 100 µM
IC50 [2]: > 100 µM
IC50 [3]: 92.3 µM

O=C(/C=C/c1ccc(OCCCn2cc(CSC3=NCCS3)nn2)cc1)c1ccc(Br)cc1
IC50 [4]: 8.16 µM

Fc1ccc(Cn2cc(CSc3nnc(-c4ccccc4)c(-c4ccccc4)n3)nn2)cc1
Activity [5]: Active
Activity [6]: Active
Activity [7]: Active
IC50 [1]: 7.59 µM
IC50 [2]: 19.1 µM
IC50 [3]: 10.6 µM
IC50 [8]: 31.7 µM
inhibition [9]: Dose-dependent effect
Activity [10]: 41.49%
Activity [11]: 25.11%
Activity [12]: 26.75%
Activity [13]: 30.03%
Activity [14]: 25.87%
Activity [15]: 34.39%
Activity [16]: Dose-dependent effect
Activity [17]: Active
Activity [18]: Active
viability at 6 µM [19]: 88.7%
Activity [20]: 8.2%
Activity [21]: 2.9%
Activity [22]: 0.2%
viability at 8 µM [23]: 75.9%
Activity [24]: 16.9%
Activity [25]: 7%
Activity [26]: 0.2%
viability at 10 µM [27]: 45.1%
Activity [28]: 27.5%
Activity [29]: 27.3%
Activity [30]: 0.1%
Activity [31]: 5.2%
Activity [32]: 17%
Activity [33]: 42.9%
Activity [34]: Dose-dependent effect
Activity [35]: Dose-dependent effect
Activity [36]: Dose-dependent effect
Activity [37]: Dose-dependent effect
Activity [38]: Dose-dependent effect
Activity [39]: Dose-dependent effect
Activity [40]: Active
Activity [41]: Active
Activity [42]: Dose-dependent effect

c1ccc(-c2nnc(SCc3cn(Cc4ccc5ccccc5c4)nn3)nc2-c2ccccc2)cc1
IC50 [1]: > 100 µM
IC50 [2]: > 100 µM
IC50 [3]: > 100 µM

Cc1ccc(Cn2cc(CSc3nnc(-c4ccccc4)c(-c4ccccc4)n3)nn2)cc1
IC50 [1]: 34.8 µM
IC50 [2]: 12.4 µM
IC50 [3]: 22.6 µM

Clc1ccc(Cn2cc(CSc3nnc(-c4ccccc4)c(-c4ccccc4)n3)nn2)cc1
IC50 [1]: 13.2 µM
IC50 [2]: 24.2 µM
IC50 [3]: 14.7 µM

O=C(O)CCSc1nnc(-c2ccccc2)c(-c2ccccc2)n1
IC50 [1]: > 100 µM
IC50 [2]: > 100 µM
IC50 [3]: > 100 µM
